The structures appear in SMILES notation.

One may read the half-life as the time in which the quantity being followed falls by half. As usually defined, the bioavailability is dose-corrected exposure relative to a reference, in per cent. The term IC50 denotes the midpoint of a concentration-inhibition curve. Broadly, the Ki is the equilibrium dissociation constant of an inhibitor or competing ligand from its target.

Series [1] can be described thus: Selectivity ratio of human ICE to caspase 8.
Series [2] in a line: Selectivity ratio of human ICE to caspase 3.
The nature of series [3]: Selectivity ratio of human ICE to caspase 4.
Series [4] can be described thus: Selectivity ratio of human ICE to caspase 6.
The next series is filed under the species Homo sapiens. Description: Half life in human plasma.
Series [5] is described as follows: Oral bioavailability in Wistar rat at 25 mg/kg. The class given is ADME, organism-based. Particulars: in vivo. In outline:
(§1)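 Wistar rats received 25 mg/kg orally in a vehicle of 10% DMSO, 11.25% Trappsol and D5W. Compound was measured in blood by LC/MS.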

Series [6] is described as follows: Half life in Wistar rat at 25 mg/kg, po. It is filed as ADME, organism-based. The arrangement: dose 25 mg/kg, route oral. Particulars: in vivo. In outline: as §1
Series [7] has as its target T1, Caspase-1 (Homo sapiens, UniProt P29466).
T1 sequence (P29466 whole entry): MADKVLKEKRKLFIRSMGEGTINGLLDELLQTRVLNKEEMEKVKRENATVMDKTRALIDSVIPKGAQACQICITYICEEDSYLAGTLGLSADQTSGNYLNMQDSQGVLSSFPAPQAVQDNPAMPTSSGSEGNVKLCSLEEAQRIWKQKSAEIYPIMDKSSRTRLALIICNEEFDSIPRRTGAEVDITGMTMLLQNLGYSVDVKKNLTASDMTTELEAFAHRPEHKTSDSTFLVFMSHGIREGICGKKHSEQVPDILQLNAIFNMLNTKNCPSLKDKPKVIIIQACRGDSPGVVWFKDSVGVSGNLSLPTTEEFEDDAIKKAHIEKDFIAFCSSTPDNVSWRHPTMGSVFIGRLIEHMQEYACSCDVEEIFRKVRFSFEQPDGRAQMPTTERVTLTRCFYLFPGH
The experiment in a line: Inhibition of human ICE.

The subject of the next series is PBMC. Description: Inhibition of LPS-induced IL1-beta production in human PBMC by ELISA. It is filed as functional, cell-based. The gist of the method: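 Human PBMC were suspended in RPMI 1640 with glutamine, penicillin, streptomycin and 2% human AB serum, at 10^6 cells per well. Cells were stimulated overnight with 10 ng/mL LPS, with or without inhibitor. Mature IL-1β in the harvested medium was measured by ELISA.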
(In general: An ELISA detects its analyte on a solid surface through an enzyme-linked reagent.)

The target of series [8] is T2, Caspase-1 (Mus musculus, UniProt P29452).
T2 sequence (P29452 whole entry): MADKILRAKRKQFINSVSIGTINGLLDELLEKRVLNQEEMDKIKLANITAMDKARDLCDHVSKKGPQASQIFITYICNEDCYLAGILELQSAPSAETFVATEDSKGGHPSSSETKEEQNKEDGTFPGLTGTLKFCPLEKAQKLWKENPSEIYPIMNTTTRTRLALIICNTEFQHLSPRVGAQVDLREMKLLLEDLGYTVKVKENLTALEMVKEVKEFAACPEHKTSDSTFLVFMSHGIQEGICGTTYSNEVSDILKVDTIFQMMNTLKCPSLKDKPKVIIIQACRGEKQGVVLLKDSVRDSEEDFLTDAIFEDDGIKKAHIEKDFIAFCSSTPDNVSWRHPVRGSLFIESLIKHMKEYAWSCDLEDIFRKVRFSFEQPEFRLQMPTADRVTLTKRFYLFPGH
Description: Inhibition of mouse ICE.

For another series, the system named is Mus musculus. The experiment in a line: Reduction of IL1-beta level in human PBMC cells xenografted SCID mouse at 3 mg/kg, iv after 2 hrs. It is filed as functional. More on the design: scale not given: the % may be the effect or the level left. The gist of the method: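 huSCID model: SCID mice were injected with human PBMC 15 min before the start. At time zero they received LPS at 5 mg/kg iv. Compound was given at 3 mg/kg iv, and mice were bled at 2 h.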
A general note: In xenograft studies the graft and the host belong to different species.

In the case of `CCO[C@@H]1OC(=O)C[C@@H]1NC(=O)[C@@H](CC(=O)NCCc1cccc2ncccc12)C(C)C`, the Selectivity ratio in series [1], in [2], in series [3] and in [4] was greater than 200 throughout. Also, the half-life in the series listed under Homo sapiens was 0.87 h. Besides, in series [5], the bioavailability was found to be 25%.
As to `CCO[C@@H]1OC(=O)CC1NC(=O)[C@@H]1CCCN2C(=O)CC[C@H](NC(=O)c3nccc4ccccc34)C(=O)N12` (some centres not stated), the Selectivity ratio in series [1], in [2], in [3] and in series [4] was greater than 200 in each case. The half-life in series [6] was 0.87 h.
Take `CCOC1OC(=O)C[C@@H]1NC(=O)[C@@H](CC(=O)NCCn1c(C)nc2ccccc21)C(C)C` (some centres not stated): the Selectivity ratio in series [1], in [2], in series [3] and in series [4] was greater than 200 throughout. For the same molecule, the half-life in series [6] was 1.6 h.
For the molecule `CCCO[C@H]1OC(=O)C[C@@H]1NC(=O)[C@@H](CC(=O)NCCc1cccc2ncccc12)C(C)C`, the Selectivity ratio in series [1], in series [2], in series [3] and in series [4] was greater than 200 each time. Also, the half-life in the series listed under Homo sapiens is 10 h. The molecule also had a bioavailability in [5] of 35%.
As for `CC(C)[C@H](CC(=O)NCCc1cccc2ncccc12)C(=O)N[C@H]1CC(=O)O[C@@H]1OC1CCCC1`, the Selectivity ratio in [1], in series [2], in [3] and in series [4] was greater than 200 each time. In the series filed under Homo sapiens, the half-life was 5.1 h. This molecule showed a bioavailability in [5] of 5%.
For `CC(C)[C@H](CC(=O)NCCc1cccc2ncccc12)C(=O)N[C@H](C=O)CC(=O)O`, the 50% inhibitory concentration (IC50) against Caspase-1 [7] was found to be 5.81 nM; in the series with PBMC, 650 nM. For the same molecule, the Ki at Caspase-1 [7] was determined as 1.81 nM; at Caspase-1 [8], 14.4 nM. Also, the Activity with Mus musculus was found to be 52%.
For `Cc1nc2ccccc2n1CCNC(=O)C[C@H](C(=O)N[C@H](C=O)CC(=O)O)C(C)C`, the concentration for half-maximal inhibition (IC50) was 23.8 nM against Caspase-1 [7] and 2900 nM with PBMC. Besides, the Ki at Caspase-1 [8] was 18.7 nM. Also, the Activity in the series with Mus musculus stood at 68%.
`CCOC1OC(=O)C[C@@H]1NC(=O)[C@@H](CC(=O)NCCc1c(C)[nH]c2ccccc12)C(C)C` (some centres not stated): the Selectivity ratio in [1], in [2], in [3] and in series [4] was greater than 200 throughout. This molecule also showed a half-life in series [6] of 1.27 h.
With `Cc1[nH]c2ccccc2c1CCNC(=O)C[C@H](C(=O)N[C@H](C=O)CC(=O)O)C(C)C`, the IC50 against Caspase-1 [7] was 18 nM; in the series with PBMC, 1500 nM. Besides, the Ki on Caspase-1 [7] came to 1.29 nM; on Caspase-1 [8], 13.4 nM. In the series on Mus musculus, the Activity came out at 54%.
On to `CCOC1OC(=O)C[C@@H]1NC(=O)[C@@H](CC(=O)NCCc1cccc2ncccc12)C(C)C` (some centres not stated), for which the Selectivity ratio in [1], in series [2], in [3] and in series [4] was greater than 200 in each case. For the same molecule, in series [6], the half-life was 0.87 h.
With `CCCO[C@@H]1OC(=O)C[C@@H]1NC(=O)[C@@H](CC(=O)NCCc1cccc2ncccc12)C(C)C`, the Selectivity ratio in series [1], in series [2], in [3] and in [4] was greater than 200 each time. The same molecule gave a half-life in the series filed under Homo sapiens of 2 h. The bioavailability in [5] was 9%.
For the molecule `CC(=O)N[C@@H](Cc1ccc(O)cc1)C(=O)N[C@H](C(=O)N[C@@H](C)C(=O)N[C@H](C=O)CC(=O)O)C(C)C`, the IC50 against Caspase-1 [7] was found to be 17 nM; with PBMC, 1200 nM. The Ki turned out to be 0.7 nM on Caspase-1 [7] and 9 nM at Caspase-1 [8]. Besides, the Selectivity ratio in series [1], in [2], in series [3] and in series [4] was greater than 200 each time. For the same molecule, the Activity with Mus musculus is 69%.
In the case of `O=C[C@H](CC(=O)O)NC(=O)[C@@H]1CCCN2C(=O)CC[C@H](NC(=O)c3nccc4ccccc34)C(=O)N12` [VRT-18858], the results for the half-inhibitory concentration (IC50) on Caspase-1 [7] and in the series with PBMC were 3.4 nM and 380 nM, respectively. The Ki on Caspase-1 [7] worked out at 0.6 nM; on Caspase-1 [8], 7 nM. Besides, in the series with Mus musculus, the Activity is listed as 62%.

Source of the values: ChEMBL document CHEMBL1221254, “Succinic acid amides as P2-P3 replacements for inhibitors of interleukin-1beta converting enzyme (ICE or caspase 1)” (Bioorg Med Chem Lett, 2010).
